assay: Toxicity liver stage against HepG2, at 10uM; type: cell-based; set-up: test concentration 10 uM, cell line HepG2-A16-CD81EGFP; settings: human, HepG2-A16-CD81EGFP cells; read-out: INHIBITION
Outline: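 Uninfected HepG2-A16-CD81EGFP cells, 3 × 10^3 per well, 1536-well, plated on prespotted compound at 10 μM final, parasite-free screening media added to match infected plates; puromycin 10 μM positive, DMSO 0.5% negative; run in parallel with 48 h PbLuc assay at 37 °C, 5% CO2; viability by CellTiter-Glo luminescence, normalized to controls.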

| Structure (SMILES) | cytotoxicity at 10 µM |
| --- | --- |
| CCC(NS(C)(=O)=O)c1ccccc1OC (stereo not drawn) | -43.1% |
| CC1=C(c2ccc(C(C)C)cc2)S(=O)(=O)N=C1N1CCc2ccccc21 | -16.8% |
| Cc1ccsc1C1CCCCCN1Cc1cn(C)nc1C (stereo not drawn) | -4.38% |
| Cc1nnsc1C(=O)N1CC(c2nc3ccccc3[nH]2)C1 | 4.17% |
| O=S(=O)(Nc1cnc(N2CCOCC2)nc1)c1cccc(F)c1 | -19.2% |
| Cc1nnsc1C(=O)NCc1nn(C2CCCC2)c2c1CCCC2 | -0.543% |
| CC(C)CNC(=O)N1CCC2(CCCO2)C1 (stereo not drawn) | 12.9% |
| CN1CCCN(C(=O)c2cc3c(s2)CCN3C(=O)c2ccccc2)CC1 | 1.05% |
| Cn1cnnc1SCc1cc2c(cc1Br)OCO2 | 6.44% |
| O=c1cc(-c2ccccc2)nc2n1CCCCC2 | 1.36% |
| O=C(CCSC1CCc2ccccc2NC1=O)NCCCO (stereo not drawn) | -5.65% |
| Cc1cccc(C(=O)NCCCN2CCN(c3ccccc3)CC2)c1 | 7.67% |
| Cc1nn(C)c2c(=O)n(C)c(NCC3CCCO3)nc12 (stereo not drawn) | 0.186% |
| O=C(c1cnn2c(-c3ccco3)ccnc12)N1CCCCCC1 | 14.4% |
| CNC(=O)c1cccc(CC2COCCN(Cc3ccsc3)C2)n1 (stereo not drawn) | -0.257% |
| O=C(c1ccncc1)N1CCC(c2nc(O)cc(-c3cccnc3)n2)C1 (stereo not drawn) | -0.0788% |
| NC(=O)C1(Cc2ccccc2-c2ccccc2)CCCN(CC2CC2)C1 (stereo not drawn) | 1.67% |
| COCC(=O)Nc1ccc(Oc2ccsc2C(=O)O)cc1 | 8.12% |
| Cc1ccnc(N2CCC(OCCN3CCCCC3)C2)n1 (stereo not drawn) | -49.4% |
| O=S(=O)(NCCCn1cncn1)c1ccc2c(c1)OCCCO2 | 3.51% |
| Cc1cc(NC(=O)NCc2nncn2C)ccc1OC(C)C | 6.23% |

| Structure (SMILES) | cytotoxicity at 10 µM |
| --- | --- |
| CN(C)C(=O)c1ccccc1NC(=O)N[C@@H]1c2ccccc2C[C@@H]1O | -43.1% |
| Cc1nc(CNC(=O)N2CCN(c3ccc(Cl)cn3)CC2)no1 | -13.1% |
| COC(=O)CSCc1nc(-c2ccc(Cl)cc2)no1 | 3.77% |
| COc1cccc(CC(=O)N2CCC(O)(C(F)(F)F)C2)c1 (stereo not drawn) | 1.16% |
| Cc1cccc(CCC(=O)NCC2CCCN2c2cccnn2)c1 (stereo not drawn) | -3.96% |
| O=C(CC1CCCC1)NCCn1nc2ccccn2c1=O | 9.97% |
| Cc1cc(N2CCN(c3nc4ccccc4cc3CO)CC2)nc(C)n1 | 7.86% |
| Cc1cc(C(N)=O)ccc1NC(=O)c1nc(N2CCCCC2)ncc1Cl | -13.9% |
| CCN1CCC(CNCc2cc(C)ccc2OC)C1 (stereo not drawn) | 17.4% |
| CCc1ccsc1C(=O)N1CCCC(c2noc(C)n2)C1 (stereo not drawn) | 3.77% |
| Cn1cc(CC2CCN(C(=O)NCCCc3ccc(O)cc3)C2)cn1 (stereo not drawn) | 0.557% |
| CCOc1cccc(COC(=O)c2cc(Cl)ccn2)n1 | -2.52% |
| CN(C)c1ncncc1NC(=O)Cc1c[nH]c2ccc(F)cc12 | -9.74% |
| Cc1cc(C(=O)NCCN2CCCc3ccccc32)[nH]n1 | 0.868% |
| CC(C(=O)Nc1ccc2ccccc2c1)N1CCC(n2ccnc2)CC1 (stereo not drawn) | -4% |
| CC(=O)Nc1nc(C(=O)NCCOc2ccc(C)cc2)cs1 | 5.35% |
| Cc1nnc2n1CCN(Cc1c(Cl)ccc3cccnc13)C2 | 8.25% |
| c1ccc(CC2(CNCc3ncc[nH]3)CCC2)cc1 | 0.458% |
| Cc1ccc(OCCCNC(=O)CN(C)c2ccc(C#N)cn2)cc1 | 4.01% |
| Cn1cnc2c1CCN(CCCOc1ccc(S(C)(=O)=O)cc1)C2 | 4.94% |
| Cc1cc2n(n1)CC(CNC1CCN(c3ccc(F)cc3)CC1)CN2 (stereo not drawn) | -10.3% |

| Structure (SMILES) | cytotoxicity at 10 µM |
| --- | --- |
| O=C(NS(=O)(=O)c1ccccc1Cl)c1cccc2c1OCCO2 | -11% |
| Cc1nc(CN2CCN(C)C(=O)C23CCN(CC2CCCC2)CC3)cs1 | 11% |
| Cc1ccc2c(n1)N(C)CCN(Cc1cnn(C)c1)C2 | 3.04% |
| Cn1cccc1C(=O)N1CCc2ncnc(N3CCCC3)c2CC1 | -1.31% |
| O=C(c1ccco1)N1CCC2(CC1)C(=O)NCCN2CC1CC1 | 4.3% |
| CN1CC(c2ccccc2)CC2(CCN(C(=O)c3ccccc3)CC2)C1 (stereo not drawn) | -0.0342% |
| Cc1n[nH]c(C)c1CC(=O)N1CCC2(CC1)CN(C)CCN2C | 1.73% |
| CN1CCCC(CCC(=O)N2CCc3c(nc(CC4CC4)[nH]c3=O)C2)C1 (stereo not drawn) | -8.61% |
| CCc1csc(CNCC(=O)Nc2ccc(Cl)c(C)c2)n1 | 5.33% |
| CNS(=O)(=O)c1ccc(CN2CCN(Cc3ncccc3C)CC2)cc1 | 8.41% |
| CC(CCc1ncnn1Cc1cccc(Cl)c1)N1CCCC1 (stereo not drawn) | -3.03% |
| CCCS(=O)(=O)N1CCC2(CCC(=O)N(Cc3ccccc3)C2)CC1 | 11.2% |
| COc1ncc(-c2cc(NCCN(C)C)nc3[nH]ccc23)c(OC)n1 | -20.7% |
| CC(C)c1cc(C2CCN(Cc3cc(F)cc(F)c3)CC2)[nH]n1 | -7.46% |
| Cc1cc2ncn(C[C@]3(O)CCCN4CCCC[C@@H]43)c2cc1C | -2.42% |
| CCC(=O)N1CCCC1C(=O)N1CCC(Cc2ccc(F)cc2)CC1 (stereo not drawn) | -0.0726% |
| CCN1CCC(N[C@@H]2CC[C@@H]2NC(=O)Cc2csc(C)n2)CC1 | 1.82% |
| CN(CC1(CO)CCC1)C(=O)C1CCC(=O)N(Cc2ccc(Cl)cc2)C1 (stereo not drawn) | -11.2% |
| CN(C)CCN(Cc1ccsc1)C(=O)C1=NNC(=O)CC1 | 6.62% |
| CCN1CCC(CC(=O)N2CCCCC2CCn2cccn2)CC1 (stereo not drawn) | -5.02% |
| Cc1nn(C)c(C)c1CN(C)C1CCN(c2ncnc3[nH]cnc23)CC1 | -76.7% |

| Structure (SMILES) | cytotoxicity at 10 µM |
| --- | --- |
| O=C(NCCC1COc2ccccc2O1)c1ccc(-c2cn[nH]c2)nc1 (stereo not drawn) | 4.65% |
| O=C(c1ccc[nH]1)N1CCN(CC2CCOc3ccccc3C2)CC1 (stereo not drawn) | 4.03% |
| Cc1nnc(N2CCOC(CN(C)C)C2)c(C#N)c1C (stereo not drawn) | -9.95% |
| Cc1nn(C)c(C)c1C1CCCN1Cc1nc(-c2ccco2)no1 (stereo not drawn) | -3.17% |
| O=C(Nc1cccc(N2CCCC2)c1)C1CCCN1c1nccs1 (stereo not drawn) | -6.08% |
| CC(C)Cc1noc(CN2CCN(CCO)CC2)n1 | -1.22% |
| CCn1c(CN2CCC(O)(C(=O)OC)CC2)nc2c(F)cccc21 | -9.73% |
| c1coc(-c2noc(CN3CCCC(Cn4cncn4)C3)n2)c1 (stereo not drawn) | -7.23% |
| Cc1ccc(C(=O)CCC(=O)N2CCC(c3nncn3C)CC2)cc1 | -9.86% |
| COc1ccccc1C1(NCc2c(C)nc3c(C)cccn23)CCCC1 | 15.2% |
| Cc1cnc(CNC(=O)[C@@]23CCO[C@@H]2CCNC3)cn1 | -108% |
| O=C(NC1CC1)[C@@H]1C[C@@H]2CCN(Cc3ccoc3)C[C@@H]2O1 | -103% |
| CO[C@H]1CCN(c2ncc(F)cn2)[C@@H]2CN(Cc3ccco3)C[C@H]12 | 13.5% |
| Cc1cnc(N2CCC3(CC2)CC(N(C)Cc2ccncc2)C3)nc1 | 8.73% |
| O=C(c1cscn1)N1CC[C@@H]2[C@@H]1CCN2CC1CCOC1 (stereo partly drawn) | -2.36% |
| COCCN1CCCC12CCN(Cc1cncn1C)CC2 | 8.52% |
| COc1ccc(CN)c(OC(F)F)c1 | -41.7% |
| CN1CCC2(CC1)C(=O)N(C)c1ccc(F)cc12 | -115% |
| C=c1cc(C)oc1=C1NC(c2c(C)ncc3c2CCNC3)=NO1 | -0.132% |
| CCCN1C[C@@H]2CC[C@H]1CN(Cc1ccc(-n3cccn3)cc1)C2 | 5.05% |

Reference: ChEMBL document CHEMBL4513216, “Probing the Open Global Health Chemical Diversity Library for Multistage-Active Starting Points for Next-Generation Antimalarials” (ACS Infect Dis, 2020)
